Experimental data taken from ChEMBL document CHEMBL1641555, “Asymmetric synthesis of phenanthroindolizidine alkaloids with hydroxyl group at the C14 position and evaluation of their antitumor activities” (Bioorg Med Chem Lett, 2011).

Legend:
HT-29 = assay: Cytotoxicity against human HT-29 cells after 96 hrs by WST-8 assay; assay type: functional, cell-based; conditions: HT-29, 96 h
Summary of the method: (§1)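 KB, A549 and HT-29 cells in exponential growth were seeded at 10³ cells/well. Serially diluted compounds were added the following day and incubated for 96 h. WST-8 reagent was then added for 1 h at 37 °C, and viability was read as absorbance at 450 nm.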

A549 = assay: Cytotoxicity against human A549 cells after 96 hrs by WST-8 assay; assay type: functional, cell-based; conditions: A549, 96 h; summary of the method: as §1
KB = assay: Cytotoxicity against human KB cells after 96 hrs by WST-8 assay; assay type: functional, cell-based; summary of the method: as §1
Mus musculus [1] = assay: Toxicity in mouse Meth-A cells xenografted BALB/c mouse assessed as mortality at 25 mg/kg, iv; assay type: organism-based; design: dose 25 mg/kg, route intravenous; conditions: in vivo
Summary of the method: (§2)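 Meth A sarcoma cells, 2.5 × 10⁵ per mouse, inoculated sc into 7-week-old male BALB/c mice, 5 per group. Samples given iv on days 1, 5 and 9. Animals followed to day 21 after tumor inoculation, when tumors were weighed.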

[2] = Antitumor activity against mouse Meth-A cells xenografted in BALB/c mouse assessed as tumor growth inhibition at 50 mg/kg, iv administered on day 1, 5, and 9 measured after 21 days relative to control; assay type: functional
Summary of the method: (§3)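 Meth A sarcoma cells, 2.5 × 10⁵ per mouse, implanted sc in 7-wk-old male BALB/c mice, 5 per group. Compound given iv on days 1, 5 and 9. Tumors excised and weighed on day 21 after inoculation. Inhibition rate (%) = [1 − (mean tumor weight treated)/(mean tumor weight control)] × 100.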

[3] = Antitumor activity against mouse Meth-A cells xenografted in BALB/c mouse assessed as tumor growth inhibition at 25 mg/kg, iv administered on day 1, 5, and 9 measured after 21 days relative to control; assay type: functional; summary of the method: as §3
Mus musculus [4] = assay: Toxicity in mouse Meth-A cells xenografted BALB/c mouse assessed as mortality at 50 mg/kg, iv; assay type: organism-based; design: dose 50 mg/kg, route intravenous; conditions: in vivo; summary of the method: as §2
Mus musculus [5] = assay: Toxicity in mouse Meth-A cells xenografted BALB/c mouse assessed as mortality at 100 mg/kg, iv; assay type: organism-based; design: dose 100 mg/kg, route intravenous; conditions: in vivo; summary of the method: as §2

Structure (SMILES) | IC50 (HT-29) | IC50 (A549) | IC50 (KB) | Activity (Mus musculus [1]) | inhibition in vivo at 50 mg/kg [2] | inhibition in vivo at 25 mg/kg [3] | Activity (Mus musculus [4]) | Activity (Mus musculus [5])
COc1cc2c3c(c4cc(O)ccc4c2cc1OC)[C@H](O)[C@@H]1CCCN1C3 | 6.8 nM | 4.7 nM | 43.8 nM | – | – | – | – | –
COc1cc2c3c(c4cccc(O)c4c2cc1OC)[C@H](O)[C@@H]1CCCN1C3 | 82.1 nM | 3.3 nM | 1.4 nM | – | – | – | – | –
COc1cc2c3c(c4ccc(O)cc4c2cc1OC)[C@@H](O)[C@H]1CCCN1C3 | 12.5 nM | 10.9 nM | 3 nM | Non-toxic | 12.5% | 7.2% | Non-toxic | –
COc1ccc2c3c(c4cc(OC)c(OC)cc4c2c1)CN1CCC[C@H]1[C@H]3O | 2.1 nM | 0.3 nM | 4.2 nM | – | – | 4.3% | Non-toxic | –
COc1ccc2c3c(c4cc(OC)c(OC)cc4c2c1)CN1CCC[C@@H]1[C@@H]3O | 20.8 nM | 15.5 nM | 47.4 nM | – | – | – | – | –
COc1cc2c3c(c4ccccc4c2cc1OC)[C@H](O)[C@@H]1CCCN1C3 | 10.6 nM | 7.4 nM | 17.5 nM | – | – | – | – | –
COc1cc2c3c(c4ccccc4c2cc1OC)[C@@H](O)[C@H]1CCCN1C3 | 584 nM | 604 nM | 2030 nM | – | – | – | – | –
CCc1ccc2c3c(c4cc(OC)c(OC)cc4c2c1)CN1CCC[C@H]1[C@H]3O | 135 nM | 559 nM | 180 nM | – | – | – | – | –
CCc1ccc2c3c(c4cc(OC)c(OC)cc4c2c1)CN1CCC[C@@H]1[C@@H]3O | 320 nM | 268 nM | 1590 nM | – | – | – | – | –
COc1cc2c3c(c4ccc(F)cc4c2cc1OC)[C@H](O)[C@@H]1CCCN1C3 | 19.6 nM | 11.2 nM | 49 nM | – | – | – | – | –
COc1cc2c3c(c4ccc(F)cc4c2cc1OC)[C@@H](O)[C@H]1CCCN1C3 | 106 nM | 92.8 nM | 653 nM | – | – | – | – | –
COc1cc2c3c(c4ccc(OC(C)=O)cc4c2cc1OC)[C@H](O)[C@@H]1CCCN1C3 | 0.2 nM | 1.5 nM | 1.7 nM | Non-toxic | 39.3% | 54.9% | – | –
Oc1ccc2c3c(c4ccccc4c2c1)CN1CCC[C@H]1[C@H]3O | 458 nM | 354 nM | 1960 nM | – | – | – | – | –
Oc1ccc2c3c(c4cc5c(cc4c2c1)OCO5)CN1CCC[C@H]1[C@H]3O | 134 nM | 54.4 nM | 25.5 nM | – | – | – | – | –
CC1(C)Oc2cc3c4c(c5ccc(O)cc5c3cc2O1)[C@H](O)[C@@H]1CCCN1C4 | 488 nM | 928 nM | 742 nM | – | – | – | – | –
CCOc1cc2c3c(c4ccc(O)cc4c2cc1OCC)[C@H](O)[C@@H]1CCCN1C3 | 1.2 nM | 0.7 nM | 10.9 nM | Non-toxic | -10.6% | -3.1% | Non-toxic | –
COc1cc2c(CBr)cc3ccc(OCc4ccccc4)cc3c2cc1OC | – | – | – | – | – | – | Non-toxic | Non-toxic
COc1cc2c3c(c4ccc(O)cc4c2cc1OC)[C@H](O)[C@@H]1CCCN1C3 [TYLOPHORIDICINE E] | 1.6 nM | 0.5 nM | 5.2 nM | Non-toxic | – | 30.6% | Toxic | –
